Assay results from paper PMC5679172 (The Journal of Experimental Medicine, 2017).

Experiments:
Type in all cases: cell-based, mouse
LPS-induced priming = LPS-induced priming in BMDMs; conditions: for LPS-induced TNF-α production or pro–IL-1β expression: BMDMs treated with inhibitor before LPS stimulation
potassium efflux = test: intracellular potassium detection in BMDMs; conditions: LPS-primed Nlrp3−/− BMDMs
Summary of the method: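 BMDMs plated overnight and primed with LPS 50 ng/ml for 3 h, then given test compound for 30 min and nigericin for 30 min. […] Intracellular K+ quantified by ICP optical emission spectrometry with yttrium as internal standard.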

chloride efflux = test: intracellular chloride detection in BMDMs; conditions: LPS-primed Nlrp3−/− BMDMs
Summary of the method: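 BMDMs plated overnight and primed with LPS 50 ng/ml for 3 h, then given test compound for 30 min and nigericin for 15 min. Cells lysed in water for 15 min at 37°C and spun at 10,000 g for 5 min. Supernatant mixed with MQAE and signal read on a plate reader. Residual extracellular chloride subtracted using a control.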

AIM2 inflammasome = test: cytosolic poly; conditions: LPS-primed BMDMs, cytosolic double-stranded DNA poly(dA:dT), IL-1β ELISA
Summary of the method: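 BMDMs plated at 5 × 10^5/ml and primed next day with LPS 50 ng/ml for 3 h. Test compound added for 30 min, then poly(dA:dT) (0.5 µg/ml) delivered by lipofection for 4 h. Supernatant IL-1β measured by ELISA.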

NLRC4 inflammasome = test: Salmonella infection-induced NLRC4 inflammasome activation in BMDMs; conditions: LPS-primed BMDMs, IL-1β ELISA
Summary of the method: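 BMDMs plated at 5 × 10^5/ml and primed next day with LPS 50 ng/ml for 3 h. Test compound added for 30 min, then cells infected with Salmonella typhimurium for 4 h. Supernatant IL-1β measured by ELISA.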

| SMILES | LPS-induced TNF-α production or pro–IL-1β expression (LPS-induced priming) | nigericin-induced potassium efflux (decrease of intracellular potassium) (potassium efflux) | LPS-induced priming effects (LPS-induced priming; BMDMs) | nigericin-induced chloride efflux (decrease of intracellular chloride) (chloride efflux) | AIM2 inflammasome activation (AIM2 inflammasome) | NLRC4 inflammasome activation (NLRC4 inflammasome) |
| --- | --- | --- | --- | --- | --- | --- |
| Cc1ccc(S(=O)(=O)/C=C/C#N)cc1 [BAY 11-7082] | could suppress | – | – | – | – | – |
| CC(O)CC(=O)O (stereo not drawn) [BHB, β-hydroxybutyrate] | could suppress | could suppress | – | – | – | – |
| CC(C)(O)c1coc(S(=O)(=O)NC(=O)Nc2c3c(cc4c2CCC4)CCC3)c1 [MCC950] | – | could not | no effect | could inhibit | – | – |
| O=C(O)c1ccccc1Nc1cccc(C(F)(F)F)c1 [flufenamic acid] | could suppress | could not | – | blocked | – | – |
| O=C(/C=C/c1ccc(O)cc1)c1ccc(O)cc1O [isoliquiritigenin] | could suppress | – | – | – | – | – |
| Cc1cccc(Nc2ccccc2C(=O)O)c1C [mefenamic acid] | could suppress | – | – | – | – | – |
| C=C1C(=O)O[C@H]2[C@H]1CC/C(C)=C/CC[C@@]1(C)O[C@@H]21 [parthenolide] | could suppress | – | – | – | could also inhibit | could also inhibit |
| C[S+]([O-])CCCCN=C=S (centres unmarked) [sulforaphane] | could suppress | – | – | – | could also inhibit | could also inhibit |
